From ChEMBL document CHEMBL5303300, “EUbOPEN Chemogenomics Library - Multiplex” (2023)
“And” between values parts separate entries of the source, which are not always exact repeats. Identical values can stand only once.

System: Fibroblast
Experiment: Multiplex assay against human fibroblast
Assay type: toxicity, cell-based
Conditions: number of replicates 2
Method in brief: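 Phenotypes for tubulin, mitochondrial mass and membrane permeability are expressed as per cents of healthy-nucleus cells. Cells were stained live at seeding with Hoechst33342, BioTracker Green Microtubule Cytoskeleton Dye, MitoTracker Red and Annexin V Alexa Fluor 680, then imaged after compound addition on a CQ1 microscope at 37°C and 5% CO2. Machine-learning gating in CellPathfinder separated Hoechst high-intensity objects from normal cells, divided normal cells by nuclear state (healthy, pyknosed, fragmented) and divided pyknosed cells into mitotic or apoptotic.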

[1] = 12 h, 1 µM, compound concentration 1 uM
[2] = 12 h, 10 µM, compound concentration 10 uM
[3] = 24 h, 1 µM, compound concentration 1 uM
[4] = 24 h, 10 µM, compound concentration 10 uM
[5] = 48 h, 1 µM, compound concentration 1 uM
[6] = 48 h, 10 µM, compound concentration 10 uM

Cc1cn(CCN2CCN(c3ccccc3-c3cc(C#N)cc(C(=O)NCCCN4CCCC4)c3)CC2)c2ccccc12
Population Apoptotic (%) [1]: 16% and 47% | Population Fragmented Nuclei (%) [1]: 13% and 14% | Population Healthy Nuclei (%) [1]: 70% and 63% | Population Hoechst High Intensity Objects (%) [1]: 0% | Population Membrane Permeable-Phenotype (%) [1]: 10% and 8% | Population Mitochondria Different-Phenotype (%) [1]: 1% and 5% | Population Mitotic Cells (%) [1]: 83% and 52% | Population Normal (%) [1]: 100% | Population Pyknosed Nuclei (%) [1]: 16% and 21% | Population Tubulin-Different-Phenotype (%) [1]: 41% and 35% | Total Cell Count [1]: 222 and 214 | Population Apoptotic (%) [2]: 40% and 37% | Population Fragmented Nuclei (%) [2]: 28% and 31% | Population Healthy Nuclei (%) [2]: 51% and 56% | Population Hoechst High Intensity Objects (%) [2]: 0% | Population Membrane Permeable-Phenotype (%) [2]: 7% and 5% | Population Mitochondria Different-Phenotype (%) [2]: 20% and 17% | Population Mitotic Cells (%) [2]: 59% and 62% | Population Normal (%) [2]: 100% | Population Pyknosed Nuclei (%) [2]: 19% and 12% | Population Tubulin-Different-Phenotype (%) [2]: 82% and 83% | Total Cell Count [2]: 248 and 358 | Population Apoptotic (%) [3]: 33% and 60% | Population Fragmented Nuclei (%) [3]: 14% and 20% | Population Healthy Nuclei (%) [3]: 73% and 65% | Population Hoechst High Intensity Objects (%) [3]: 0% | Population Membrane Permeable-Phenotype (%) [3]: 5% and 3% | Population Mitochondria Different-Phenotype (%) [3]: 3% and 10% | Population Mitotic Cells (%) [3]: 66% and 39% | Population Normal (%) [3]: 100% | Population Pyknosed Nuclei (%) [3]: 11% and 13% | Population Tubulin-Different-Phenotype (%) [3]: 37% and 33% | Total Cell Count [3]: 209 and 243 | Population Apoptotic (%) [4]: 81% and 82% | Population Fragmented Nuclei (%) [4]: 17% and 27% | Population Healthy Nuclei (%) [4]: 57% and 55% | Population Hoechst High Intensity Objects (%) [4]: 0% | Population Membrane Permeable-Phenotype (%) [4]: 2% | Population Mitochondria Different-Phenotype (%) [4]: 51% and 58% | Population Mitotic Cells (%) [4]: 18% and 17% | Population Normal (%) [4]: 99% | Population Pyknosed Nuclei (%) [4]: 25% and 17% | Population Tubulin-Different-Phenotype (%) [4]: 93% and 88% | Total Cell Count [4]: 197 and 332 | Population Apoptotic (%) [5]: 44% and 76% | Population Fragmented Nuclei (%) [5]: 19% and 24% | Population Healthy Nuclei (%) [5]: 77% and 70% | Population Hoechst High Intensity Objects (%) [5]: 0% | Population Membrane Permeable-Phenotype (%) [5]: 2% and 3% | Population Mitochondria Different-Phenotype (%) [5]: 0% and 3% | Population Mitotic Cells (%) [5]: 55% and 23% | Population Normal (%) [5]: 100% and 99% | Population Pyknosed Nuclei (%) [5]: 3% and 5% | Population Tubulin-Different-Phenotype (%) [5]: 23% and 17% | Total Cell Count [5]: 241 and 237 | Population Apoptotic (%) [6]: 95% | Population Fragmented Nuclei (%) [6]: 9% and 17% | Population Healthy Nuclei (%) [6]: 46% and 62% | Population Hoechst High Intensity Objects (%) [6]: 1% and 0% | Population Membrane Permeable-Phenotype (%) [6]: 6% and 1% | Population Mitochondria Different-Phenotype (%) [6]: 75% and 67% | Population Mitotic Cells (%) [6]: 4% | Population Normal (%) [6]: 98% and 99% | Population Pyknosed Nuclei (%) [6]: 43% and 19% | Population Tubulin-Different-Phenotype (%) [6]: 93% and 91% | Total Cell Count [6]: 144 and 240

CNS(=O)(=O)c1ccc(N(C)C)c(Nc2ncnc3cc(OC)c(OC)cc23)c1
Population Apoptotic (%) [1]: 40% and 34% | Population Fragmented Nuclei (%) [1]: 11% and 10% | Population Healthy Nuclei (%) [1]: 55% and 63% | Population Hoechst High Intensity Objects (%) [1]: 0% | Population Membrane Permeable-Phenotype (%) [1]: 4% and 6% | Population Mitochondria Different-Phenotype (%) [1]: 0% | Population Mitotic Cells (%) [1]: 60% and 65% | Population Normal (%) [1]: 100% | Population Pyknosed Nuclei (%) [1]: 33% and 26% | Population Tubulin-Different-Phenotype (%) [1]: 9% and 6% | Total Cell Count [1]: 136 and 169 | Population Apoptotic (%) [2]: 41% and 28% | Population Fragmented Nuclei (%) [2]: 13% and 8% | Population Healthy Nuclei (%) [2]: 61% and 67% | Population Hoechst High Intensity Objects (%) [2]: 0% | Population Membrane Permeable-Phenotype (%) [2]: 4% and 6% | Population Mitochondria Different-Phenotype (%) [2]: 1% | Population Mitotic Cells (%) [2]: 58% and 71% | Population Normal (%) [2]: 99% and 100% | Population Pyknosed Nuclei (%) [2]: 24% and 23% | Population Tubulin-Different-Phenotype (%) [2]: 22% and 16% | Total Cell Count [2]: 206 and 246 | Population Apoptotic (%) [3]: 37% and 46% | Population Fragmented Nuclei (%) [3]: 11% and 13% | Population Healthy Nuclei (%) [3]: 54% and 60% | Population Hoechst High Intensity Objects (%) [3]: 0% | Population Membrane Permeable-Phenotype (%) [3]: 2% and 8% | Population Mitochondria Different-Phenotype (%) [3]: 0% and 2% | Population Mitotic Cells (%) [3]: 62% and 53% | Population Normal (%) [3]: 99% | Population Pyknosed Nuclei (%) [3]: 33% and 25% | Population Tubulin-Different-Phenotype (%) [3]: 8% and 10% | Total Cell Count [3]: 136 and 162 | Population Apoptotic (%) [4]: 56% and 43% | Population Fragmented Nuclei (%) [4]: 11% and 10% | Population Healthy Nuclei (%) [4]: 66% and 71% | Population Hoechst High Intensity Objects (%) [4]: 0% | Population Membrane Permeable-Phenotype (%) [4]: 7% and 2% | Population Mitochondria Different-Phenotype (%) [4]: 2% | Population Mitotic Cells (%) [4]: 43% and 56% | Population Normal (%) [4]: 100% and 99% | Population Pyknosed Nuclei (%) [4]: 22% and 17% | Population Tubulin-Different-Phenotype (%) [4]: 20% and 12% | Total Cell Count [4]: 207 and 220 | Population Apoptotic (%) [5]: 53% and 68% | Population Fragmented Nuclei (%) [5]: 20% and 18% | Population Healthy Nuclei (%) [5]: 59% and 65% | Population Hoechst High Intensity Objects (%) [5]: 0% | Population Membrane Permeable-Phenotype (%) [5]: 10% and 7% | Population Mitochondria Different-Phenotype (%) [5]: 1% | Population Mitotic Cells (%) [5]: 46% and 31% | Population Normal (%) [5]: 99% and 100% | Population Pyknosed Nuclei (%) [5]: 19% and 15% | Population Tubulin-Different-Phenotype (%) [5]: 15% and 8% | Total Cell Count [5]: 154 and 185 | Population Apoptotic (%) [6]: 62% and 75% | Population Fragmented Nuclei (%) [6]: 17% and 14% | Population Healthy Nuclei (%) [6]: 68% and 78% | Population Hoechst High Intensity Objects (%) [6]: 0% | Population Membrane Permeable-Phenotype (%) [6]: 6% and 3% | Population Mitochondria Different-Phenotype (%) [6]: 2% and 3% | Population Mitotic Cells (%) [6]: 37% and 25% | Population Normal (%) [6]: 99% and 100% | Population Pyknosed Nuclei (%) [6]: 14% and 7% | Population Tubulin-Different-Phenotype (%) [6]: 12% and 11% | Total Cell Count [6]: 193 and 207
